Among the data in ChEMBL document CHEMBL2396596, “Anthraquinone derivatives from Rumex plants and endophytic Aspergillus fumigatus and their effects on diabetic nephropathy” (Bioorg Med Chem Lett, 2013) are Activity and inhibition values, retold here.

Activity calls are given as the source filed them. The rule behind the calls is not given here.

The nature of data set [1]: Cytotoxicity against rat HBZY-1 cells assessed as cell viability at 10 uM after 48 hrs by MTT assay. Particulars: hbzy-1, 48 h. The data set is classed as cell-based. Put shortly:
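Cells were seeded at 10⁴ per well and held in serum-free medium for 24 h. They were exposed to compound at 10 μM, or left without it, for 48 h. MTT (5 mg/mL stock) was added for 4 h at 37 °C, the formazan was dissolved in DMSO, and A570 was read. Values were normalized to control-medium cells.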
On the technique in general: Tetrazolium assays rely on reduction of a dye to a coloured formazan, in cell work by metabolically active cells.

Data set [2] in a line: Antidiabetic nephropathic activity in rat HBZY-1 cells assessed as inhibition of high concentration glucose-induced fibronectin production at 10 uM treated 1 hr before glucose challenge measured after 24 hrs by ELISA. It is filed as functional, cell-based. Put shortly: (§1)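 HBZY-1 rat mesangial cells (passages 3–10) were grown in DMEM with 5.6 mM glucose, 20% FCS and 10 mM HEPES. At 80% confluence they were arrested in 0.5% FCS for 24 h, then pretreated with compound for 1 h and stimulated with high glucose (25 mM) for 24 h. Supernatant IL-6, fibronectin or collagen IV was measured by sandwich ELISA, normalized to total cell protein (BCA), and compared by ANOVA.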
For orientation: An ELISA detects its analyte on a solid surface through an enzyme-linked reagent.

The nature of data set [3]: Antidiabetic nephropathic activity in rat HBZY-1 cells assessed as inhibition of high concentration glucose-induced collagen-4 production at 10 uM treated 1 hr before glucose challenge measured after 24 hrs by ELISA. The data set is classed as functional, cell-based. Put shortly:
as §1

The nature of data set [4]: Antidiabetic nephropathic activity in rat HBZY-1 cells assessed as inhibition of high concentration glucose-induced IL-6 production at 10 uM treated 1 hr before glucose challenge measured after 24 hrs by ELISA. The data set is classed as functional, cell-based. An outline of the steps: as §1
Data set [5] is described as follows: Antidiabetic nephropathic activity in rat HBZY-1 cells assessed as inhibition of high concentration glucose-induced IL-6 production at 88 uM treated 1 hr before glucose challenge measured after 24 hrs by ELISA. The data set is classed as functional, cell-based.
The nature of data set [6]: Antidiabetic nephropathic activity in rat HBZY-1 cells assessed as inhibition of high concentration glucose-induced IL-6 production at 35 uM treated 1 hr before glucose challenge measured after 24 hrs by ELISA. The data set is classed as functional, cell-based. Put shortly:
as §1

Consider `COc1cc(O)c2c(c1)[C@@](O)([C@@H]1O[C@H](CO)[C@@H](O)[C@H](O)[C@H]1O)c1cc(C)cc(O)c1C2=O`, for which the Activity result in data set [1] was “Non-toxic”. The inhibition result in data set [2], in data set [3] and in data set [4] was “Active” each time.

On to `Cc1cc(O[C@@H]2O[C@H](CO)[C@@H](O)[C@H](O)[C@H]2O)c(C(=O)c2c(O)cccc2O)c(C(=O)O)c1`, for which the Activity result in data set [1] is “Non-toxic”. For the same compound, the inhibition result in data set [2], in data set [3] and in data set [4] was “Active” in each case.

On to `Cc1cc(O)c2c(c1)[C@@](O)([C@@H]1O[C@H](CO)[C@@H](O)[C@H](O)[C@H]1O)c1cc(O)cc(O)c1C2=O`, for which the Activity entry in data set [1] is recorded as “Non-toxic”. In addition, the inhibition result in data set [2] and in data set [3] was “Active” throughout.

Consider `COC(=O)c1cc(O)cc(OC)c1C(=O)c1c(O)cc(C)cc1OC`, for which the Activity entry in data set [1] is recorded as “Non-toxic”. The inhibition entry in data set [2], in data set [3] and in data set [4] was “Active” in each case.

In the case of `CC(=O)OC[C@H]1O[C@@H](Oc2cc(O)cc3c2C(=O)c2c(O)cc(C)cc2C3=O)[C@H](O)[C@@H](O)[C@@H]1O`, the inhibition result in data set [4] is “Active”.

Turning to `COc1cc(C)cc2c1C(=O)c1c(O)cc(O)cc1C2=O`, in data set [4], the inhibition result was “Active”.

On to `COc1cc(O)c2c(c1)[C@](O)([C@@H]1O[C@H](CO)[C@@H](O)[C@H](O)[C@H]1O)c1cc(C)cc(O)c1C2=O`, for which the inhibition entry in data set [4] was “Active”.

On to `Cc1cc(O)c2c(c1)C(=O)c1cc(O)cc(O[C@@H]3O[C@H](CO)[C@@H](O)[C@H](O)[C@H]3O)c1C2=O`, for which the inhibition entry in data set [4] was “Active”.

In the case of `O=C(O)c1cc(O)c2c(c1)C(=O)c1cccc(O)c1C2=O`, the inhibition result in data set [5] is “Active”. The inhibition result in data set [6] is “inactive”.

Regarding `O=C1c2cccc(O)c2C(=O)c2c(O)cc(CO)cc21`, in data set [4], the inhibition result is “Active”.

In the case of `COC(=O)c1c(OC)c(O)cc(OC)c1C(=O)c1c(O)cc(C)cc1OC` [ASPERFUMIN], the Activity result in data set [1] is listed as “Non-toxic”. In addition, the inhibition entry in data set [2], in data set [3] and in data set [4] was “Active” each time.

For `Cc1cc(O)c2c(c1)C(=O)c1cccc(O)c1C2=O` [CHRYSOPHANOL], the Activity result in data set [1] is listed as “Non-toxic”. In addition, the inhibition entry in data set [2], in data set [3] and in data set [4] was “Active” in each case.

`Cc1cc(O)c2c(c1)C(=O)c1cc(O)cc(O)c1C2=O` [EMODIN]: the Activity result in data set [1] is reported as “Non-toxic”. In addition, the inhibition entry in data set [2], in data set [3] and in data set [4] was “Active” each time.

`COc1cc(O)c2c(c1)C(=O)c1cc(C)cc(O)c1C2=O` [PHYSCION]: the Activity result in data set [1] was “Non-toxic”. Further, the inhibition result in data set [2], in data set [3] and in data set [4] was “Active” each time.

`COc1cc(O)cc2c1C(=O)c1c(O)cc(C)cc1C2=O` [QUESTIN]: in data set [1], the Activity result is recorded as “Non-toxic”. The inhibition result in data set [2], in data set [3] and in data set [4] was “Active” each time.

`COC(=O)C1=CC(=O)C=C(OC)C12Oc1cc(C)cc(OC)c1C2=O` (stereo unspecified) [TRYPACIDIN]: the Activity result in data set [1] is recorded as “Non-toxic”. Further, the inhibition entry in data set [2], in data set [3] and in data set [4] was “Active” in each case.
